Experimental data taken from ChEMBL document CHEMBL1687740, “Cellular accumulation and pharmacodynamic evaluation of the intracellular activity of CEM-101, a novel fluoroketolide, against Staphylococcus aureus, Listeria monocytogenes, and Legionella pneumophila in human THP-1 macrophages” (Antimicrob Agents Chemother, 2009).
≈ marks a conversion by molar mass, not a printed value. Calls of active or inactive are those of the source. The calls are words filed in the database; no cut-off is given here.

Legend:
THP-1 [1] = experiment: Drug uptake in human THP1 cells after 24 hrs in presence of verapamil; type: ADME, cell-based; details: thp-1, 24 h
Method in brief: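 Accumulation at 37°C, 10 mg/liter drug, with verapamil 150 μM for 24 h. Microbiological assay normalized to cell protein. n = 3.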

THP-1 [2] = experiment: Drug uptake in human THP1 cells after 24 hrs in presence of gemfibrozil; type: ADME, cell-based; details: thp-1, 24 h
Method in brief: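 Accumulation at 37°C, 10 mg/liter drug, with gemfibrozil 250 μM for 24 h. Microbiological assay normalized to cell protein. n = 3.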

Staphylococcus aureus [3] = experiment: Antibacterial activity against methicillin-sensitive Staphylococcus aureus ATCC 25923 at pH 5.5 to 7.4 after 24 hrs; type: functional
Listeria monocytogenes [4] = experiment: Antibacterial activity against Listeria monocytogenes EGD at pH 5.5 to 7.4 after 24 hrs; type: functional; details: EGD-e
Staphylococcus aureus [5] = experiment: Antibacterial activity against methicillin-sensitive Staphylococcus aureus ATCC 25923 assessed as decrease of CFU after 24 hrs relative to initial inoculum; type: functional
Method in brief: (§1)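 24-h concentration-response in Mueller-Hinton broth; original inoculum (0.97 ± 0.24) × 10⁶ CFU/ml. Hill equation fit (slope factor 1). Emax = log10 CFU decrease from inoculum extrapolated to infinite concentration. Cs = concentration giving CFU equal to inoculum, by graphical intrapolation. Counts under five taken as below detection. n = 3.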

Staphylococcus aureus [6] = experiment: Antibacterial activity against methicillin-sensitive Staphylococcus aureus ATCC 25923 assessed as decrease of CFU after 24 hrs; type: functional, organism-based; details: ATCC 25923, 24 h; method in brief: as §1
Staphylococcus aureus [7] = experiment: Antibacterial activity against methicillin-sensitive Staphylococcus aureus ATCC 25923 assessed as concentration required to no apparent bacterial growth after 24 hrs; type: functional; method in brief: as §1
Staphylococcus aureus [8] = experiment: Antibacterial activity against methicillin-sensitive Staphylococcus aureus ATCC 25923 infected in human THP1 cells assessed as decrease of CFU after 24 hrs relative to initial inoculum; type: functional, THP-1
Method in brief: (§2)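 THP-1 macrophages infected, non-phagocytosed bacteria removed, then exposed 24 h over a concentration range. Postphagocytosis inoculum (2.74 ± 0.55) × 10⁶ CFU/mg protein. Hill fit (slope 1). […] Cs = no change from inoculum, by graphical intrapolation. n = 3.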

Staphylococcus aureus [9] = experiment: Antibacterial activity against methicillin-sensitive Staphylococcus aureus ATCC 25923 infected in human THP1 cells assessed as decrease of CFU after 24 hrs; type: functional, organism-based; details: ATCC 25923, THP-1, 24 h; method in brief: as §2
Staphylococcus aureus [10] = experiment: Antibacterial activity against methicillin-sensitive Staphylococcus aureus ATCC 25923 infected in human THP1 cells assessed as concentration required to no apparent bacterial growth after 24 hrs; type: functional, THP-1; method in brief: as §2
THP-1 [11] = experiment: Drug uptake in human THP1 cells at acidic pH after 30 mins; type: ADME, cell-based; details: thp-1, 0.5 h
Method in brief: (§3)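 30-min accumulation at 37°C, 10 mg/liter extracellular, in culture medium at varied pH. Microbiological drug assay normalized to cell protein, converted at 5 μl/mg protein. n = 3.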

Staphylococcus aureus [12] = experiment: Antibacterial activity against methicillin-sensitive Staphylococcus aureus ATCC 25923 after 24 hrs; type: functional; details: ATCC 25923, 24 h
THP-1 [13] = experiment: Drug uptake in human THP1 cells at pH 6 to 7 after 30 mins; type: ADME, cell-based; details: thp-1, pH 6, 0.5 h; method in brief: as §3
THP-1 [14] = experiment: Drug uptake in human THP1 cells after 2 hrs in presence of monensin; type: ADME, cell-based; details: thp-1, 2 h
Method in brief: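 Accumulation at 37°C, 10 mg/liter drug, with monensin 50 μM for 2 h. Microbiological assay normalized to cell protein. n = 3.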

Listeria monocytogenes [15] = experiment: Antibacterial activity against Listeria monocytogenes EGD after 24 hrs; type: functional
Legionella pneumophila [16] = experiment: Antibacterial activity against Legionella pneumophila ATCC 33153 after 48 hrs; type: functional; details: ATCC 33153, 48 h
Method in brief: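 L. pneumophila MIC determined in α-ketoglutarate-buffered yeast extract broth, read after 48 h incubation.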

Legionella pneumophila [17] = experiment: Antibacterial activity against Legionella pneumophila ATCC 33153 at pH 6.5 to 7.4 after 48 hrs; type: functional; details: ATCC 33153, 48 h
Staphylococcus aureus [18] = experiment: Antibacterial activity against methicillin-sensitive Staphylococcus aureus ATCC 25923 assessed as decrease of CFU at 4 mg/liter; type: functional, organism-based
Method in brief: (§4)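 Short-term 6-h time-kill in broth at pH 7.4 at fixed extracellular concentrations of 0.7 or 4 mg/liter; CFU followed over time; three independent experiments.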

Staphylococcus aureus [19] = experiment: Antibacterial activity against methicillin-sensitive Staphylococcus aureus ATCC 25923 infected in human THP1 cells assessed as decrease of intracellular CFU at 4 mg/liter; type: functional
Method in brief: (§5)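 Phagocytosed bacteria in THP-1 macrophages exposed to a fixed extracellular concentration of 0.7 or 4 mg/liter; intracellular CFU followed over 6 h; three independent experiments.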

Listeria monocytogenes [20] = experiment: Antibacterial activity against […] Listeria monocytogenes EGD assessed as decrease of CFU after 24 hrs relative to initial inoculum; type: functional, EGD-e
Listeria monocytogenes [21] = experiment: Antibacterial activity against […] Listeria monocytogenes EGD assessed as decrease of CFU after 24 hrs; type: functional, organism-based; details: EGD-e
Listeria monocytogenes [22] = experiment: Antibacterial activity against […] Listeria monocytogenes EGD assessed as concentration required to no apparent bacterial growth after 24 hrs; type: functional, EGD-e
Legionella pneumophila [23] = experiment: Antibacterial activity against Legionella pneumophila infected in human THP1 cells assessed as decrease of CFU after 48 hrs; details: THP-1, 48 h
Legionella pneumophila [24] = experiment: Antibacterial activity against Legionella pneumophila infected in human THP1 cells assessed as decrease of CFU after 48 hrs relative to initial inoculum
Legionella pneumophila [25] = experiment: Antibacterial activity against Legionella pneumophila infected in human THP1 cells assessed as concentration required to no apparent bacterial growth after 48 hrs
THP-1 [26] = experiment: Drug uptake in human THP1 cells after 24 hrs relative to extracellular concentration; type: ADME, cell-based; details: thp-1, 24 h
Method in brief: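 THP-1 cells incubated at 37°C with drug at 10 mg/liter extracellular, accumulation followed up to 24 h. Cell-associated drug assayed microbiologically with S. aureus ATCC 25923, normalized to cell protein (Folin-Ciocalteu/biuret) and converted at 5 μl/mg protein to the cellular/extracellular concentration ratio. n = 3.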

Staphylococcus aureus [27] = experiment: Antibacterial activity against methicillin-sensitive Staphylococcus aureus ATCC 25923 by time kill study; type: functional; method in brief: as §4
Staphylococcus aureus [28] = experiment: Antibacterial activity against methicillin-sensitive Staphylococcus aureus ATCC 25923 assessed as decrease of CFU at 0.7 mg/liter; type: functional, organism-based; method in brief: as §4
Staphylococcus aureus [29] = experiment: Antibacterial activity against methicillin-sensitive Staphylococcus aureus ATCC 25923 infected in human THP1 cells assessed as decrease of intracellular CFU at 0.7 mg/liter; type: functional, organism-based; details: THP-1; method in brief: as §5

CC[C@H]1OC(=O)[C@H](C)[C@@H](O[C@H]2C[C@@](C)(OC)[C@@H](O)[C@H](C)O2)[C@H](C)[C@@H](O[C@@H]2O[C@H](C)C[C@H](N(C)C)[C@H]2O)[C@](C)(OC)C[C@@H](C)C(=O)[C@H](C)[C@@H](O)[C@]1(C)O [CLARITHROMYCIN]
Drug uptake (THP-1 [1]): Active
Drug uptake (THP-1 [2]): Active
MIC (Staphylococcus aureus [3]): inactive
MIC (Listeria monocytogenes [4]): inactive
log10cfu (Staphylococcus aureus [5]): -1.41
EC50 (Staphylococcus aureus [6]): 0.8 µg/mL (≈ 1.07 µM)
Activity (Staphylococcus aureus [7]): 1.32 mg/L
log10cfu (Staphylococcus aureus [8]): -0.18
EC50 (Staphylococcus aureus [9]): 0.046 µg/mL (≈ 0.0615 µM)
Activity (Staphylococcus aureus [10]): 0.84 mg/L

CC[C@H]1OC(=O)[C@H](C)C(=O)[C@H](C)[C@@H](O[C@@H]2O[C@H](C)C[C@H](N(C)C)[C@H]2O)[C@](C)(OC)C[C@@H](C)C(=O)[C@H](C)[C@H]2N(CCCCn3cnc(-c4cccnc4)c3)C(=O)O[C@]12C [TELITHROMYCIN]
Drug uptake (THP-1 [1]): Active
Drug uptake (THP-1 [2]): Active
MIC (Staphylococcus aureus [3]): inactive
MIC (Listeria monocytogenes [4]): inactive
log10cfu (Staphylococcus aureus [5]): -1.23
EC50 (Staphylococcus aureus [6]): 1.78 µg/mL (≈ 2.19 µM)
Activity (Staphylococcus aureus [7]): 3.4 mg/L
log10cfu (Staphylococcus aureus [8]): 0.04
EC50 (Staphylococcus aureus [9]): 0.11 µg/mL (≈ 0.135 µM)
Activity (Staphylococcus aureus [10]): >50 mg/L

CC[C@H]1OC(=O)[C@H](C)[C@@H](O[C@H]2C[C@@](C)(OC)[C@@H](O)[C@H](C)O2)[C@H](C)[C@@H](O[C@@H]2O[C@H](C)C[C@H](N(C)C)[C@H]2O)[C@](C)(O)C[C@@H](C)CN(C)[C@H](C)[C@@H](O)[C@]1(C)O [AZITHROMYCIN]
Drug uptake (THP-1 [11]): Not Active
MIC (Staphylococcus aureus [12]): 0.5 µg/mL (≈ 0.668 µM)
Drug uptake (THP-1 [13]): Active
Drug uptake (THP-1 [14]): Not Active
Drug uptake (THP-1 [1]): Active
Drug uptake (THP-1 [2]): Active
MIC (Listeria monocytogenes [15]): 1 µg/mL (≈ 1.34 µM)
MIC (Legionella pneumophila [16]): 0.016 µg/mL (≈ 0.0214 µM)
MIC (Staphylococcus aureus [3]): inactive
MIC (Listeria monocytogenes [4]): inactive
MIC (Legionella pneumophila [17]): 0.01 µg/mL (≈ 0.0134 µM)
Activity (Staphylococcus aureus [18]): Active
Activity (Staphylococcus aureus [19]; THP-1): inactive
log10cfu (Staphylococcus aureus [5]): -1
EC50 (Staphylococcus aureus [6]): 0.12 µg/mL (≈ 0.16 µM)
Activity (Staphylococcus aureus [7]): 0.29 mg/L
log10cfu (Staphylococcus aureus [8]): -0.29
EC50 (Staphylococcus aureus [9]): 0.024 µg/mL (≈ 0.032 µM)
Activity (Staphylococcus aureus [10]): 0.63 mg/L
log10cfu (Listeria monocytogenes [20]): -0.81
EC50 (Listeria monocytogenes [21]): 2.66 µg/mL (≈ 3.55 µM)
Activity (Listeria monocytogenes [22]): 11.6 mg/L
EC50 (Legionella pneumophila [23]): 2.86 µg/mL (≈ 3.82 µM)
log10cfu (Legionella pneumophila [24]): -0.83
Activity (Legionella pneumophila [25]): 2.9 mg/L

CC[C@H]1OC(=O)[C@@](C)(F)C(=O)[C@H](C)[C@@H](O[C@@H]2O[C@H](C)C[C@H](N(C)C)[C@H]2O)[C@](C)(OC)C[C@@H](C)C(=O)[C@H](C)[C@H]2N(CCCCn3cc(-c4cccc(N)c4)nn3)C(=O)O[C@]12C [SOLITHROMYCIN]
fold change (FC) (THP-1 [26]): 350
Drug uptake (THP-1 [11]): Not Active
MIC (Staphylococcus aureus [12]): 0.06 µg/mL (≈ 0.071 µM)
Time (Staphylococcus aureus [27]): 6 h
Drug uptake (THP-1 [13]): Active
Drug uptake (THP-1 [14]): Not Active
Drug uptake (THP-1 [1]): Active
Drug uptake (THP-1 [2]): Active
MIC (Listeria monocytogenes [15]): 0.004 µg/mL (≈ 0.00473 µM)
MIC (Legionella pneumophila [16]): 0.004 µg/mL (≈ 0.00473 µM)
MIC (Staphylococcus aureus [3]; ATCC 25923, 24 h): 0.06 µg/mL (≈ 0.071 µM)
MIC (Listeria monocytogenes [4]): 0.0039 µg/mL (≈ 0.00462 µM)
MIC (Legionella pneumophila [17]): 0.005 µg/mL (≈ 0.00592 µM)
Activity (Staphylococcus aureus [28]): Active
Activity (Staphylococcus aureus [29]): Active
log10cfu (Staphylococcus aureus [19]): 1.5
log10cfu (Staphylococcus aureus [5]): -1.37
EC50 (Staphylococcus aureus [6]): 0.03 µg/mL (≈ 0.0355 µM)
Activity (Staphylococcus aureus [7]): 0.06 mg/L
log10cfu (Staphylococcus aureus [8]): -0.86
EC50 (Staphylococcus aureus [9]): 0.0068 µg/mL (≈ 0.00805 µM)
Activity (Staphylococcus aureus [10]): 0.022 mg/L
log10cfu (Listeria monocytogenes [20]): -0.66
EC50 (Listeria monocytogenes [21]): 0.02 µg/mL (≈ 0.0237 µM)
Activity (Listeria monocytogenes [22]): 0.11 mg/L
EC50 (Legionella pneumophila [23]): 0.052 µg/mL (≈ 0.0615 µM)
log10cfu (Legionella pneumophila [24]): -1.03
Activity (Legionella pneumophila [25]): 0.018 mg/L
